Test results reported in the M2OR odorant receptor database.
Numbering of substitutions follows the chain as printed.

How the values were obtained:
Details in all cases: stereoisomer not certain
[1] = system: T1, O10R2 I170L
T1 sequence (whole entry): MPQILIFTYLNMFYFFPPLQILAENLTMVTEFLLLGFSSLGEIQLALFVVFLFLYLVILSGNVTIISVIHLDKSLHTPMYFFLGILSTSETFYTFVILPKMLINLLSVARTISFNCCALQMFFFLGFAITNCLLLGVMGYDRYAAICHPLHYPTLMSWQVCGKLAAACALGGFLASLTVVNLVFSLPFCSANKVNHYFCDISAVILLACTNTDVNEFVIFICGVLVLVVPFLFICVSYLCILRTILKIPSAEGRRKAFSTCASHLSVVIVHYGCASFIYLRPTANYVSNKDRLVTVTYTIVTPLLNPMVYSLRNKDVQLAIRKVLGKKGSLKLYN
Procedure, shortened: (§1)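 Whether a receptor–molecule pair is responsive (active) rests on the original authors' judgment that its measured signal was statistically different from baseline. Pairs without that judgment are non-responsive (inactive). Sources used varied assay methods, commonly transient luciferase assays in mammalian cell lines.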

[2] = system: T2, O10T2 I137M
T2 sequence (whole entry): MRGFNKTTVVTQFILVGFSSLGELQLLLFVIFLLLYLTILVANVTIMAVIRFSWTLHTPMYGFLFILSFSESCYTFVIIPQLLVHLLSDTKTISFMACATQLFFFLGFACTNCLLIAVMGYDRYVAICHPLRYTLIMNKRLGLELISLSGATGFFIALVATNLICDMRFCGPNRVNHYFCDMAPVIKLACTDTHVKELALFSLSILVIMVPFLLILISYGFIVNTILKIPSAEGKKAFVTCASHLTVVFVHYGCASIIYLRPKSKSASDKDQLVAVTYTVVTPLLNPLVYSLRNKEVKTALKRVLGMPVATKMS
Procedure, shortened: as §1

[3] = system: T3, O10V1 Q123R
T3 sequence (whole entry): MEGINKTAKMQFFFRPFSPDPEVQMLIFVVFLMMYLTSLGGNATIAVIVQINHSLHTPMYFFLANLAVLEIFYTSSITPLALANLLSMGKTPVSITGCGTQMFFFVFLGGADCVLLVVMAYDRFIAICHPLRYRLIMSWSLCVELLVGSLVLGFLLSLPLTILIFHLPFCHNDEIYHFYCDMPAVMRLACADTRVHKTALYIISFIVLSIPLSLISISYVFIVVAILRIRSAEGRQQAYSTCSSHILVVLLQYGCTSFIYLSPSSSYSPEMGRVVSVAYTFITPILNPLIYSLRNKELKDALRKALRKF
Procedure, shortened: as §1

[4] = system: T4, O10X1 N4T R181S
T4 sequence (whole entry): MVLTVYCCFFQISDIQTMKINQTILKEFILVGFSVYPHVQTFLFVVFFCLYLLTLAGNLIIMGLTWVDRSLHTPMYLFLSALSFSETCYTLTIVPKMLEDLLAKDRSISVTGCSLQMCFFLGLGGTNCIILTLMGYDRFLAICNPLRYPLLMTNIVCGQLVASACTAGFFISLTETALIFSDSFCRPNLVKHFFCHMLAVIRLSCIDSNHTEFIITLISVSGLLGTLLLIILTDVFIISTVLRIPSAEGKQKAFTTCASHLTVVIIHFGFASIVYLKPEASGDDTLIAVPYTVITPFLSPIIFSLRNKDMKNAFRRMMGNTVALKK
Procedure, shortened: as §1

[5] = system: T5, O11G2 F3I I99N V116I
T5 sequence (whole entry): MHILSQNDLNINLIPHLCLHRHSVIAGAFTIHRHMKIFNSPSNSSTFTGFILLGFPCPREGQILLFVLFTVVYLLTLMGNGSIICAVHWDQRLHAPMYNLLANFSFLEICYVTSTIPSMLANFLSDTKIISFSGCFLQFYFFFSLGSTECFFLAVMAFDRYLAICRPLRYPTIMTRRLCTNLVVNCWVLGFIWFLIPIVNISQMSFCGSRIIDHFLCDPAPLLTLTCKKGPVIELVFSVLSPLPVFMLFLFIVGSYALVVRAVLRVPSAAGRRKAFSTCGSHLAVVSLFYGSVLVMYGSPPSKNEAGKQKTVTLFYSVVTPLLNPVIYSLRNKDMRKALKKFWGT
Procedure, shortened: as §1

[6] = system: T6, O11H1 M240V
T6 sequence (whole entry): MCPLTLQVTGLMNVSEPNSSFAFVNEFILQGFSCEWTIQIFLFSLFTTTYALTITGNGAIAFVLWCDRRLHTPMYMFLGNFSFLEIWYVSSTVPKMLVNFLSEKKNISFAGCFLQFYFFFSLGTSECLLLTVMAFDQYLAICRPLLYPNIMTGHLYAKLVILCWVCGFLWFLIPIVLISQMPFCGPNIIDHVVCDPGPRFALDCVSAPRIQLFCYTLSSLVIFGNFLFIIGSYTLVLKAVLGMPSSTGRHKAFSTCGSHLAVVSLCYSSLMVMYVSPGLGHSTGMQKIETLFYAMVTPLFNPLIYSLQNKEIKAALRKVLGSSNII
Procedure, shortened: as §1

[7] = system: T7, O11H6 I107T
T7 sequence (whole entry): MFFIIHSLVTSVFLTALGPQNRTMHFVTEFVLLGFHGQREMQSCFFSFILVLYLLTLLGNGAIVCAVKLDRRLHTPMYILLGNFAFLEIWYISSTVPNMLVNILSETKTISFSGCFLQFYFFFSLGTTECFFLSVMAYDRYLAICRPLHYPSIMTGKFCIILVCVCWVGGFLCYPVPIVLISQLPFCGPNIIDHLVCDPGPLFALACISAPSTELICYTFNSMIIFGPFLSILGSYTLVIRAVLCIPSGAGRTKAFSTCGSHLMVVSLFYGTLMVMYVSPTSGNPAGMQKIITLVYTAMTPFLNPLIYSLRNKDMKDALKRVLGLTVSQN
Procedure, shortened: as §1

[8] = system: T8, O11HC C156Y V240M
T8 sequence (whole entry): T6 sequence (whole entry) with S33T, R68W, V240M
Procedure, shortened: as §1

[9] = system: T9, O12D2 S104F
T9 sequence (whole entry): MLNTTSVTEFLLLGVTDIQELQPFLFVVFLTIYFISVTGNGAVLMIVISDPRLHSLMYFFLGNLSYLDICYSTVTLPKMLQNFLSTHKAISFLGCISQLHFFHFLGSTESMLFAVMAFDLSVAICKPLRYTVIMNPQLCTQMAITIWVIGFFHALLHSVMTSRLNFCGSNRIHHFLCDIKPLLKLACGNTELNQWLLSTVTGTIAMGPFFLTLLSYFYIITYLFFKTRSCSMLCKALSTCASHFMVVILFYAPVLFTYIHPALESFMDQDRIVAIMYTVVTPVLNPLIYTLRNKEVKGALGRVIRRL
Procedure, shortened: as §1

[10] = system: T10, O13C2 H6Q
T10 sequence (whole entry): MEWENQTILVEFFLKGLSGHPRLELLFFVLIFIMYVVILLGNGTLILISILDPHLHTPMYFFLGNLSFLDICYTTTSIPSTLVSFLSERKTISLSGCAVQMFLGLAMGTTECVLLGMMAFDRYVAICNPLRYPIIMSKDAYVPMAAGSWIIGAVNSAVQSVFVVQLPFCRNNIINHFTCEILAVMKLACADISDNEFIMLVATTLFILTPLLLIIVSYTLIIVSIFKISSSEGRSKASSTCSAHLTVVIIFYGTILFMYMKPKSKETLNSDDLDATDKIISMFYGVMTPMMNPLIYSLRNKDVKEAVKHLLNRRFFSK
Procedure, shortened: as §1

[11] = system: T11, O13C8 A19D
T11 sequence (whole entry): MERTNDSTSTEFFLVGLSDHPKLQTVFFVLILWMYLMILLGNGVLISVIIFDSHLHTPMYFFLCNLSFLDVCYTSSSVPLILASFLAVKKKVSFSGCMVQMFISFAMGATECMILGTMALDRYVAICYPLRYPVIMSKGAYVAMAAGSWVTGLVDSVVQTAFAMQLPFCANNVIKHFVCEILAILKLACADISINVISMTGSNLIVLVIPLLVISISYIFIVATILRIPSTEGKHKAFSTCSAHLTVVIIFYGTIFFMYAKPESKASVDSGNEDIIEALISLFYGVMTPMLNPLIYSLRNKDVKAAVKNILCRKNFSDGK
Procedure, shortened: as §1

[12] = system: T12, O13C9 H17L V19G L23H
T12 sequence (whole entry): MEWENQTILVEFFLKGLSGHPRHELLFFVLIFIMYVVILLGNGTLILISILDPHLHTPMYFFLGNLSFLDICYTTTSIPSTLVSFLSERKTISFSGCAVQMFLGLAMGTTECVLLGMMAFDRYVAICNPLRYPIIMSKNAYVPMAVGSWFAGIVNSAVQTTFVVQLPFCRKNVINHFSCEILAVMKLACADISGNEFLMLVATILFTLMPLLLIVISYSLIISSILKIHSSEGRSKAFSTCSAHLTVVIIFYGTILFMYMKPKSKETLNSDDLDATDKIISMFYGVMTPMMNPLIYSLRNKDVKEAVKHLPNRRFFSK
Procedure, shortened: as §1

[13] = system: T13, O13C9 Q6H
T13 sequence (whole entry): T12 sequence (whole entry) with Q6H, L17H, G19V, H23L
Procedure, shortened: as §1

[14] = system: T14, O13F1 F18S T254M
T14 sequence (whole entry): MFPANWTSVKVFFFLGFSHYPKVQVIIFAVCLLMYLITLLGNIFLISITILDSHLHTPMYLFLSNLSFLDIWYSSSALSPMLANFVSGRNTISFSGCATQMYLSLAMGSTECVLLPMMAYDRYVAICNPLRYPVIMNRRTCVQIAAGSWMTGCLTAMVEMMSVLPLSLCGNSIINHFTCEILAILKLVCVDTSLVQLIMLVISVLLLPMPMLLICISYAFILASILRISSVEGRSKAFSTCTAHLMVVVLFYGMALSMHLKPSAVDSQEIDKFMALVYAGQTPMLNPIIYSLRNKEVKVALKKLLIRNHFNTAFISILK
Procedure, shortened: as §1

[15] = system: T15, O13F1 F18S
T15 sequence (whole entry): T14 sequence (whole entry) with M254T
Procedure, shortened: as §1

[16] = system: T16, O13G1 K46I M146L
T16 sequence (whole entry): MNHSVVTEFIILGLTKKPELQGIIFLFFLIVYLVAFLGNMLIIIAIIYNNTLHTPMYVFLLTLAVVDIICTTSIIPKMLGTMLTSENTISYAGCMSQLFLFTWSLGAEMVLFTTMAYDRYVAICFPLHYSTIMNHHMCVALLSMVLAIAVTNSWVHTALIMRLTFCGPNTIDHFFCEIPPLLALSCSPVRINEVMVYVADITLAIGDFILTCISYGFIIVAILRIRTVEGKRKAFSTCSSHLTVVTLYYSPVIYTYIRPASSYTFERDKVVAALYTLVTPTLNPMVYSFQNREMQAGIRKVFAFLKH
Procedure, shortened: as §1

[17] = system: T17, O13G1
T17 sequence (whole entry): T16 sequence (whole entry) with I46K, I132V, L146M
Procedure, shortened: as §1

[18] = system: T18, O13H1 Y266S
T18 sequence (whole entry): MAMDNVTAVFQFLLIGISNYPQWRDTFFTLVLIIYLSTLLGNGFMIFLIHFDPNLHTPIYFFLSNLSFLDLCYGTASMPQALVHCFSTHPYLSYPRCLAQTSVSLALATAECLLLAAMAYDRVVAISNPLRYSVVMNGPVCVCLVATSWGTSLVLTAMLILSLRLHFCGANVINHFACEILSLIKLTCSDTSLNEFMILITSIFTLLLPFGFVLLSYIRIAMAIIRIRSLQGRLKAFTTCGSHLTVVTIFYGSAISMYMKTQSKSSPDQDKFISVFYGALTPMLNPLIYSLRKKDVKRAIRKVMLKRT
Procedure, shortened: as §1

[19] = system: T19, O13J1
T19 sequence (whole entry): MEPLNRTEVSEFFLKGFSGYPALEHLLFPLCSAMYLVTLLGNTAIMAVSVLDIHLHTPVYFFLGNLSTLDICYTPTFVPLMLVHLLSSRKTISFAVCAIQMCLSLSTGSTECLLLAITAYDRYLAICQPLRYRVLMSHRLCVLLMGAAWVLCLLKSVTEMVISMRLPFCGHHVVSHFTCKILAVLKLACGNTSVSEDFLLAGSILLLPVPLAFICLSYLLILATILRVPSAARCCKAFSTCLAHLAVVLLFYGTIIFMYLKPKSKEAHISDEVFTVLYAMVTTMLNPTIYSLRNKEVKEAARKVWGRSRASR
Procedure, shortened: as §1

[20] = system: T20, O1440
T20 sequence (whole entry): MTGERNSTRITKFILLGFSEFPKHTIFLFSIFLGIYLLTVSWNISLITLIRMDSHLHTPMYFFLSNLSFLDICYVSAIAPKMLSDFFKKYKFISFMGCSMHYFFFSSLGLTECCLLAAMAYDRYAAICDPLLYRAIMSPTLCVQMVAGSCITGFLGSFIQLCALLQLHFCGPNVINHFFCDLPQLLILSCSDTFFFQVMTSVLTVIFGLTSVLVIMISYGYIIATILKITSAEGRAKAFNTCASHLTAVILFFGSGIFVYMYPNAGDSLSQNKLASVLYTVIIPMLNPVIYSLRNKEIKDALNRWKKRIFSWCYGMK
Procedure, shortened: as §1

Measured: odorant receptor agonist call;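 note: active if original authors judged signal statistically different from baseline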

CC1=C(O)C(=O)C(C)O1 (stereo not given)
not listed: [20]
inactive: all other assays above

O=C1CCCCCC=CCCCCCCCCO1
active: [20]

CC1CCCCCCCCCCCCC(=O)C1 (stereo not given)
active: [20]

CCCCCCCCCCCCCC(C)=O
inactive: [20]

CCCC(S)CCOC(C)=O (stereo not given)
not listed: [20]
inactive: all other assays above

CCC(=O)OCC(C)(C)OC(C)C1CCCC(C)(C)C1 (stereo not given)
inactive: [20]

CC(=O)c1c(C)c([N+](=O)[O-])c(C(C)(C)C)c([N+](=O)[O-])c1C
active: [20]

O=C1CCCCCCCCCC1
inactive: [20]

OC1CCCCCCCCCCCCCC1
active: [20]
